Where a SMILES comes first, the peptide text is derived from it. [ ]: non-standard residue; d: D form. Orn = NCCC[C@H](N)C(=O)O; Dab = NCC[C@H](N)C(=O)O; Dap = NC[C@H](N)C(=O)O A value given as a limit tells only on which side of the number the result lay.

Experimental findings from ChEMBL document CHEMBL5143675, “Attenuating the Streptococcus pneumoniae Competence Regulon Using Urea-Bridged Cyclic Dominant-Negative Competence-Stimulating Peptide Analogs” (J Med Chem, 2022) are described below.

A short description of data set [1]: Stability of the compound in CD-1 mouse assessed as drug degradation at 50 ug, iv by IVIS spectrum in vivo imaging analysis. Type of data set: ADME, organism-based. As to conditions: dose 50 µg. Put shortly:
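Seven-week-old CD-1 mice (cohorts of 4–5) given Cy7.5-labelled peptide (50 μg/mouse) by retro-orbital i.v. injection, anaesthetized with 3% isoflurane and imaged by IVIS SpectrumCT fluorescence imaging.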

Data set [2] can be described thus: Antagonist activity against Streptococcus pneumoniae D39-pcomX-lacZ strain expressing ComD1 receptor assessed as inhibition of ComD1 receptor activity by beta-galactosidase reporter gene assay. Put shortly:
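Reporter strains (pcomX::lacZ) grown on THY agar with 5% horse serum and 4 μg/mL chloramphenicol at 37 °C, 5% CO2; overnight THY broth culture diluted (1:50 D39, 1:10 TIGR4) and grown to early exponential phase (OD600 0.30–0.35 D39; 0.20–0.25 TIGR4). Primary screen at 10,000 nM peptide; EC50/IC50 from dose-response over a concentration range, three independent experiments, 95% confidence interval.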
(Reporter assays use an easily measured gene product as a stand-in for the process of interest.)

Data set [3] is described as follows: Antagonist activity against Streptococcus pneumoniae TIGR4-pcomX-lacZ strain expressing ComD2 receptor assessed as inhibition of ComD2 receptor activity by beta-galactosidase reporter gene assay. The gist of the method:
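TIGR4 pcomX::lacZ reporter grown on THY plates with 5% horse serum and 4 μg/mL chloramphenicol (8–9 h, 37 °C, 5% CO2). 2–3 colonies were grown overnight (15 h) in THY with chloramphenicol, diluted 1:10, and grown 3–4 h to OD600 0.20–0.25. Peptides were tested as competitive inhibitors against native CSP2. […] Three independent experiments.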

A short description of data set [4]: Agonist activity against Streptococcus pneumoniae TIGR4-pcomX-lacZ strain expressing ComD2 receptor assessed as activation of ComD2 receptor activity by beta-galactosidase reporter gene assay. The gist of the method:
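Reporter strains (pcomX::lacZ) grown on THY agar with 5% horse serum and 4 μg/mL chloramphenicol at 37 °C, 5% CO2; overnight THY broth culture diluted (1:50 D39, 1:10 TIGR4) and grown to early exponential phase (OD600 0.30–0.35 D39; 0.20–0.25 TIGR4).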

For the compound `CC[C@H](C)[C@H](NC(=O)[C@H](Cc1ccccc1)NC(=O)[C@H](CC(=O)O)NC(=O)[C@H](CCCNC(=N)N)NC(=O)[C@H](Cc1ccccc1)NC(=O)[C@H](Cc1ccccc1)NC(=O)[C@H](CCCCN)NC(=O)[C@H](CO)NC(=O)[C@H](CC(C)C)NC(=O)[C@H](CCCNC(=N)N)NC(=O)[C@H](CCSC)NC(=O)[C@H](CCC(=O)O)NC(=O)CCCCC[N+]1=C(/C=C/C2=CC(=C/C=C3\N(C)c4ccc5ccccc5c4C3(C)C)/CCC2)C(C)(C)c2ccc3ccccc3c21)C(=O)N[C@@H](CC(C)C)C(=O)N[C@@H](CCC(N)=O)C(=O)N[C@@H](CCCNC(=N)N)C(=O)N[C@@H](CCCCN)C(=O)N[C@@H](CCCCN)C(=O)O`, the Drug degradation in data set [1] came to 36 h. As usually defined, the IC50 is the midpoint of a concentration-inhibition curve. On to `CC[C@H](C)[C@H](NC(=O)[C@H](Cc1ccccc1)NC(=O)[C@H](CC(=O)O)NC(=O)[C@H](CCCNC(=N)N)NC(=O)[C@H](Cc1ccccc1)NC(=O)[C@H](Cc1ccccc1)NC(=O)[C@H](CCCCN)NC(=O)[C@H](CO)NC(=O)[C@H](CC(C)C)NC(=O)[C@H](CCCNC(=N)N)NC(=O)[C@H](CCSC)NC(=O)[C@H](C)N)C(=O)N[C@@H](CC(C)C)C(=O)N[C@@H](CCC(N)=O)C(=O)N[C@@H](CCCNC(=N)N)C(=O)N[C@@H](CCCCN)C(=O)N[C@@H](CCCCN)C(=O)O`, for which the concentration for half-maximal inhibition (IC50) in data set [2] was 85.7 nM.

In the case of `CC[C@H](C)[C@H](NC(=O)[C@H](Cc1ccccc1)NC(=O)[C@H](CCCCN)NC(=O)[C@H](CCCNC(=N)N)NC(=O)[C@H](Cc1ccccc1)NC(=O)[C@H](Cc1ccccc1)NC(=O)[C@H](CCN)NC(=O)[C@H](CO)NC(=O)[C@H](CC(C)C)NC(=O)[C@H](CCCNC(=N)N)NC(=O)[C@H](CCSC)NC(=O)[C@H](C)N)C(=O)N[C@@H](CC(C)C)C(=O)N[C@@H](CCC(N)=O)C(=O)N[C@@H](CCCNC(=N)N)C(=O)N[C@@H](CCCCN)C(=O)N[C@@H](CCCCN)C(=O)O` (H-AMRLS[Dab]FFRKFILQRKK-OH), the figures for the half-inhibitory concentration (IC50) in data set [2] and in data set [3] were 784 nM and above 1000 nM, respectively. `CC[C@H](C)[C@H](NC(=O)[C@H](Cc1ccccc1)NC(=O)[C@H](CCN)NC(=O)[C@H](CCCNC(=N)N)NC(=O)[C@H](Cc1ccccc1)NC(=O)[C@H](Cc1ccccc1)NC(=O)[C@H](CCN)NC(=O)[C@H](CO)NC(=O)[C@H](CC(C)C)NC(=O)[C@H](CCCNC(=N)N)NC(=O)[C@H](CCSC)NC(=O)[C@H](C)N)C(=O)N[C@@H](CC(C)C)C(=O)N[C@@H](CCC(N)=O)C(=O)N[C@@H](CCCNC(=N)N)C(=O)N[C@@H](CCCCN)C(=O)N[C@@H](CCCCN)C(=O)O` (H-AMRLS[Dab]FFR[Dab]FILQRKK-OH): in data set [3], the IC50 was above 1000 nM. The same measure, in the same setting: under `CC[C@H](C)[C@H](NC(=O)[C@H](Cc1ccccc1)NC(=O)[C@H](CN)NC(=O)[C@H](CCCNC(=N)N)NC(=O)[C@H](Cc1ccccc1)NC(=O)[C@H](Cc1ccccc1)NC(=O)[C@H](CCN)NC(=O)[C@H](CO)NC(=O)[C@H](CC(C)C)NC(=O)[C@H](CCCNC(=N)N)NC(=O)[C@H](CCSC)NC(=O)[C@H](C)N)C(=O)N[C@@H](CC(C)C)C(=O)N[C@@H](CCC(N)=O)C(=O)N[C@@H](CCCNC(=N)N)C(=O)N[C@@H](CCCCN)C(=O)N[C@@H](CCCCN)C(=O)O` (H-AMRLS[Dab]FFR[Dap]FILQRKK-OH) stands above 1000 nM.

`CC[C@H](C)[C@H](NC(=O)[C@H](Cc1ccccc1)NC(=O)[C@H](CCCN)NC(=O)[C@H](CCCNC(=N)N)NC(=O)[C@H](Cc1ccccc1)NC(=O)[C@H](Cc1ccccc1)NC(=O)[C@H](CCN)NC(=O)[C@H](CO)NC(=O)[C@H](CC(C)C)NC(=O)[C@H](CCCNC(=N)N)NC(=O)[C@H](CCSC)NC(=O)[C@H](C)N)C(=O)N[C@@H](CC(C)C)C(=O)N[C@@H](CCC(N)=O)C(=O)N[C@@H](CCCNC(=N)N)C(=O)N[C@@H](CCCCN)C(=O)N[C@@H](CCCCN)C(=O)O` (H-AMRLS[Dab]FFR[Orn]FILQRKK-OH): the IC50 in data set [3] is above 1000 nM. A word on the EC50: it is the concentration that produces a half-maximal response. On to `CC[C@H](C)[C@H](NC(=O)[C@H](Cc1ccccc1)NC(=O)[C@H](CCCCN)NC(=O)[C@H](CCCNC(=N)N)NC(=O)[C@H](Cc1ccccc1)NC(=O)[C@H](Cc1ccccc1)NC(=O)[C@H](CN)NC(=O)[C@H](CO)NC(=O)[C@H](CC(C)C)NC(=O)[C@H](CCCNC(=N)N)NC(=O)[C@H](CCSC)NC(=O)[C@H](C)N)C(=O)N[C@@H](CC(C)C)C(=O)N[C@@H](CCC(N)=O)C(=O)N[C@@H](CCCNC(=N)N)C(=O)N[C@@H](CCCCN)C(=O)N[C@@H](CCCCN)C(=O)O` (H-AMRLS[Dap]FFRKFILQRKK-OH), for which the IC50 in data set [2] came to 454 nM. Moreover, the EC50 in data set [4] amounted to 39.5 nM. Regarding `CC[C@H](C)[C@H](NC(=O)[C@H](Cc1ccccc1)NC(=O)[C@H](CCCCN)NC(=O)[C@H](CCCNC(=N)N)NC(=O)[C@H](Cc1ccccc1)NC(=O)[C@H](Cc1ccccc1)NC(=O)[C@H](CCCN)NC(=O)[C@H](CO)NC(=O)[C@H](CC(C)C)NC(=O)[C@H](CCCNC(=N)N)NC(=O)[C@H](CCSC)NC(=O)[C@H](C)N)C(=O)N[C@@H](CC(C)C)C(=O)N[C@@H](CCC(N)=O)C(=O)N[C@@H](CCCNC(=N)N)C(=O)N[C@@H](CCCCN)C(=O)N[C@@H](CCCCN)C(=O)O` (H-AMRLS[Orn]FFRKFILQRKK-OH), the values for the half-maximal inhibitory concentration (IC50) in data set [2] and in data set [3] were 339 nM and above 1000 nM, respectively. With `CC[C@H](C)[C@H](NC(=O)[C@H](Cc1ccccc1)NC(=O)[C@H](CCN)NC(=O)[C@H](CCCNC(=N)N)NC(=O)[C@H](Cc1ccccc1)NC(=O)[C@H](Cc1ccccc1)NC(=O)[C@H](CCCN)NC(=O)[C@H](CO)NC(=O)[C@H](CC(C)C)NC(=O)[C@H](CCCNC(=N)N)NC(=O)[C@H](CCSC)NC(=O)[C@H](C)N)C(=O)N[C@@H](CC(C)C)C(=O)N[C@@H](CCC(N)=O)C(=O)N[C@@H](CCCNC(=N)N)C(=O)N[C@@H](CCCCN)C(=O)N[C@@H](CCCCN)C(=O)O` (H-AMRLS[Orn]FFR[Dab]FILQRKK-OH), the IC50 in data set [3] was above 1000 nM. For `CC[C@H](C)[C@H](NC(=O)[C@H](Cc1ccccc1)NC(=O)[C@H](CN)NC(=O)[C@H](CCCNC(=N)N)NC(=O)[C@H](Cc1ccccc1)NC(=O)[C@H](Cc1ccccc1)NC(=O)[C@H](CCCN)NC(=O)[C@H](CO)NC(=O)[C@H](CC(C)C)NC(=O)[C@H](CCCNC(=N)N)NC(=O)[C@H](CCSC)NC(=O)[C@H](C)N)C(=O)N[C@@H](CC(C)C)C(=O)N[C@@H](CCC(N)=O)C(=O)N[C@@H](CCCNC(=N)N)C(=O)N[C@@H](CCCCN)C(=O)N[C@@H](CCCCN)C(=O)O` (H-AMRLS[Orn]FFR[Dap]FILQRKK-OH), the IC50 in data set [3] was above 1000 nM. `CC[C@H](C)[C@H](NC(=O)[C@H](Cc1ccccc1)NC(=O)[C@H](CCCN)NC(=O)[C@H](CCCNC(=N)N)NC(=O)[C@H](Cc1ccccc1)NC(=O)[C@H](Cc1ccccc1)NC(=O)[C@H](CCCN)NC(=O)[C@H](CO)NC(=O)[C@H](CC(C)C)NC(=O)[C@H](CCCNC(=N)N)NC(=O)[C@H](CCSC)NC(=O)[C@H](C)N)C(=O)N[C@@H](CC(C)C)C(=O)N[C@@H](CCC(N)=O)C(=O)N[C@@H](CCCNC(=N)N)C(=O)N[C@@H](CCCCN)C(=O)N[C@@H](CCCCN)C(=O)O` (H-AMRLS[Orn]FFR[Orn]FILQRKK-OH): in data set [3], the IC50 is above 1000 nM. Take H-AMRLSKFFRKFILQRKK-OH: the IC50 in data set [2] turned out to be 217 nM. For H-EMRISRIILDFLFLRKK-OH, in data set [4], the EC50 is 50.7 nM.
